Measurements: ChEMBL document CHEMBL4229344 (Eur J Med Chem, 2018)

Experiments:
[1] = biological target: Epidermal growth factor receptor (Homo sapiens) (UniProt P00533); experiment: Binding affinity to human partial length EGFR E746-A750del mutant expressed in bacterial expression system assessed as residual binding level at 1 uM by Kinomescan method relative to control
Summary of the method: (§1)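 Kinome-wide single-concentration binding screen (KINOMEscan) at 1 μM against a panel of 468 purified kinases and mutants. Read-out is relative binding of each kinase compared with control. Selectivity across the panel was summarised as an S(10) score.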

[2] = biological target: Insulin-like growth factor 1 receptor (Homo sapiens) (UniProt P08069); experiment: Binding affinity to wild-type human partial length IGF1R (L972 to D1294 residues) expressed in bacterial expression system assessed as residual binding level at 1 uM by Kinomescan method relative to control
[3] = biological target: Ribosomal protein S6 kinase alpha-3 (Homo sapiens) (UniProt P51812); experiment: Binding affinity to wild-type human partial length C-terminal RSK2 kinase domain 2 (V402 to S715 residues) expressed in mammalian expression system assessed as residual binding level at 1 uM by Kinomescan method relative to control
[4] = biological target: Phosphorylase b kinase gamma catalytic chain, skeletal muscle/heart isoform (Homo sapiens) (UniProt Q16816); experiment: Binding affinity to wild-type human full length PHKG1 (M1 to Y387 residues) expressed in bacterial expression system assessed as residual binding level at 1 uM by Kinomescan method relative to control
Summary of the method: (§2)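 KINOMEscan competition binding against 468 purified kinases/mutants, test compound at 1 µM; residual binding relative to control.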

[5] = biological target: Cyclin-dependent kinase 4 (Homo sapiens) (UniProt P11802); experiment: Binding affinity to wild-type human full length CDK4 (M1 to E303 residues) expressed in mammalian expression system assessed as residual binding level at 1 uM by Kinomescan method relative to control
Summary of the method: (§3)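 Single-concentration (1 μM) competition-binding screen run by KINOMEscan against a panel of 468 purified kinases and mutants. The read-out is the relative binding activity of the test compound to each kinase.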

[6] = biological target: Casein kinase I isoform gamma-1 (Homo sapiens) (UniProt Q9HCP0); experiment: Binding affinity to wild-type human partial length CSNK1G1 (T15 to S353 residues) expressed in bacterial expression system assessed as residual binding level at 1 uM by Kinomescan method relative to control
[7] = biological target: AP2-associated protein kinase 1 (Homo sapiens) (UniProt Q2M2I8); experiment: Binding affinity to human wild-type AAK1 (G25 to L333 residues) expressed in bacterial expression system assessed as residual binding level at 1 uM by Kinomescan method relative to control; summary of the method: as §3
AP2-associated protein kinase 1 (Homo sapiens), sequence (Q2M2I8 whole entry, looked up, the tested form may be a part): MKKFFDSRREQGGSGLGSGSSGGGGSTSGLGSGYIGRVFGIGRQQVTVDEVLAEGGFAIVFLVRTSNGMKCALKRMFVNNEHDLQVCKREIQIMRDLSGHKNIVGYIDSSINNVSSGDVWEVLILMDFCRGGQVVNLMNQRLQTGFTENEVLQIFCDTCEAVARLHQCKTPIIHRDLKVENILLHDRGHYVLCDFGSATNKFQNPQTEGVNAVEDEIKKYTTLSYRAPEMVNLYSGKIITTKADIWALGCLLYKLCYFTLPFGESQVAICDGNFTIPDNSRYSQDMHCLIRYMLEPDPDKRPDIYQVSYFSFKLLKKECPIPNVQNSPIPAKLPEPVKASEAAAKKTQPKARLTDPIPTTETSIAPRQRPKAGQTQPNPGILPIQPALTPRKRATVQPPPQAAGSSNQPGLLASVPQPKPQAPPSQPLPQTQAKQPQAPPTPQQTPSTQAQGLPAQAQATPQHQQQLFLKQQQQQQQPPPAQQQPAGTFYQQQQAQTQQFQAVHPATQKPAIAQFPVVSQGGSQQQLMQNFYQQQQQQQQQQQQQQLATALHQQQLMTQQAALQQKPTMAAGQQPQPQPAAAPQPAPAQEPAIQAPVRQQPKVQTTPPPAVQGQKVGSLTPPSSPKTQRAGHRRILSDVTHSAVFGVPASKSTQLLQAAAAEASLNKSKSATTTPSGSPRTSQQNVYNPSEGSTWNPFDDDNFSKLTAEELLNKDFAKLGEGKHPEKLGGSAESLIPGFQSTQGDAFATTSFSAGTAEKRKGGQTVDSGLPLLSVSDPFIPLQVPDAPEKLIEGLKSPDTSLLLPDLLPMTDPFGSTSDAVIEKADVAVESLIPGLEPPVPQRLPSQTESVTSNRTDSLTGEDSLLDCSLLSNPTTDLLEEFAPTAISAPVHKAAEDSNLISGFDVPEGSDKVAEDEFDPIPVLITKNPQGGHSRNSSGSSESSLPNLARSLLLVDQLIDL

[8] = biological target: STE20-like serine/threonine-protein kinase (Homo sapiens) (UniProt Q9H2G2); experiment: Binding affinity to wild-type human partial length SLK (S14 to A307 residues) expressed in bacterial expression system assessed as residual binding level at 1 uM by Kinomescan method relative to control
[9] = biological target: Serine/threonine-protein kinase Nek3 (Homo sapiens) (UniProt P51956); experiment: Binding affinity to wild-type human full length NEK3 (M1 to R506 residues) expressed in mammalian expression system assessed as residual binding level at 1 uM by Kinomescan method relative to control; summary of the method: as §2
[10] = biological target: Tyrosine-protein kinase JAK3 (Homo sapiens) (UniProt P52333); experiment: Binding affinity to wild-type human partial length JAK3 JH1 catalytic domain (I781 to S1124 residues) expressed in mammalian expression system assessed as residual binding level at 1 uM by Kinomescan method relative to control
Tyrosine-protein kinase JAK3 (Homo sapiens), sequence (P52333 whole entry, the tested form may be a part, canonical isoform): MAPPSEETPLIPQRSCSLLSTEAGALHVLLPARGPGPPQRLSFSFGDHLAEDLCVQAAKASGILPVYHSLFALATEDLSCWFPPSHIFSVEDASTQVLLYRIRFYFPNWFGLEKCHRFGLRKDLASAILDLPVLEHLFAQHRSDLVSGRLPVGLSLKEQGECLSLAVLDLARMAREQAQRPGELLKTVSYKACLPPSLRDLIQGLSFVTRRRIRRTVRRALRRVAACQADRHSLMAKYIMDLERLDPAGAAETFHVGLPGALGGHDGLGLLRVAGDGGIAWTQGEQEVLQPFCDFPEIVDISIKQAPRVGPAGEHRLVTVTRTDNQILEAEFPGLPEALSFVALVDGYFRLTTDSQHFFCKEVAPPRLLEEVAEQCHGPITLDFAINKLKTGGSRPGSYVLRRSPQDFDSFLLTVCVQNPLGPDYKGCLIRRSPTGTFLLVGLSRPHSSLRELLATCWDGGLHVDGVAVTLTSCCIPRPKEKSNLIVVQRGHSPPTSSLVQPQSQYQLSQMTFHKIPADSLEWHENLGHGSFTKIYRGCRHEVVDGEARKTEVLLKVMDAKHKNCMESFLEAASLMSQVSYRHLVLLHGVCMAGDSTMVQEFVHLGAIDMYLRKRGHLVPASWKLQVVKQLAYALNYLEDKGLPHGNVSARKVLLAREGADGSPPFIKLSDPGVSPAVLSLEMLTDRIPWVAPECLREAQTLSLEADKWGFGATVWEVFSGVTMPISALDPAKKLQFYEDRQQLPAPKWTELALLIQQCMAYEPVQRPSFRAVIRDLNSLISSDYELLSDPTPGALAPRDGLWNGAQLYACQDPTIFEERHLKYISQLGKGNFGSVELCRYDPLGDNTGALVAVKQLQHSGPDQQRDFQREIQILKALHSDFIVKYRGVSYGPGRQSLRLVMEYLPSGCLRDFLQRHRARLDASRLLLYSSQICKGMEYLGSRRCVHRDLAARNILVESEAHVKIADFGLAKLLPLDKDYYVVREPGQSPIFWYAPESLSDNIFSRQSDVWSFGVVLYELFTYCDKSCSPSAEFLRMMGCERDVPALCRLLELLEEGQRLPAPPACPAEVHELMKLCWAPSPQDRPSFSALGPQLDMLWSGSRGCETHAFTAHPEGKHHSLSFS

[11] = system: Phosphatidylinositol 4,5-bisphosphate 3-kinase catalytic subunit alpha isoform (Homo sapiens), P42336 [E545K]; experiment: Binding affinity to human partial length PIK3CA E545K mutant (R108 to N1068 residues) expressed in mammalian expression system assessed as residual binding level at 1 uM by Kinomescan method relative to control; summary of the method: as §1
Phosphatidylinositol 4,5-bisphosphate 3-kinase catalytic subunit alpha isoform (Homo sapiens), P42336 [E545K], sequence (P42336 whole entry E545K, the tested form may be a part, canonical isoform): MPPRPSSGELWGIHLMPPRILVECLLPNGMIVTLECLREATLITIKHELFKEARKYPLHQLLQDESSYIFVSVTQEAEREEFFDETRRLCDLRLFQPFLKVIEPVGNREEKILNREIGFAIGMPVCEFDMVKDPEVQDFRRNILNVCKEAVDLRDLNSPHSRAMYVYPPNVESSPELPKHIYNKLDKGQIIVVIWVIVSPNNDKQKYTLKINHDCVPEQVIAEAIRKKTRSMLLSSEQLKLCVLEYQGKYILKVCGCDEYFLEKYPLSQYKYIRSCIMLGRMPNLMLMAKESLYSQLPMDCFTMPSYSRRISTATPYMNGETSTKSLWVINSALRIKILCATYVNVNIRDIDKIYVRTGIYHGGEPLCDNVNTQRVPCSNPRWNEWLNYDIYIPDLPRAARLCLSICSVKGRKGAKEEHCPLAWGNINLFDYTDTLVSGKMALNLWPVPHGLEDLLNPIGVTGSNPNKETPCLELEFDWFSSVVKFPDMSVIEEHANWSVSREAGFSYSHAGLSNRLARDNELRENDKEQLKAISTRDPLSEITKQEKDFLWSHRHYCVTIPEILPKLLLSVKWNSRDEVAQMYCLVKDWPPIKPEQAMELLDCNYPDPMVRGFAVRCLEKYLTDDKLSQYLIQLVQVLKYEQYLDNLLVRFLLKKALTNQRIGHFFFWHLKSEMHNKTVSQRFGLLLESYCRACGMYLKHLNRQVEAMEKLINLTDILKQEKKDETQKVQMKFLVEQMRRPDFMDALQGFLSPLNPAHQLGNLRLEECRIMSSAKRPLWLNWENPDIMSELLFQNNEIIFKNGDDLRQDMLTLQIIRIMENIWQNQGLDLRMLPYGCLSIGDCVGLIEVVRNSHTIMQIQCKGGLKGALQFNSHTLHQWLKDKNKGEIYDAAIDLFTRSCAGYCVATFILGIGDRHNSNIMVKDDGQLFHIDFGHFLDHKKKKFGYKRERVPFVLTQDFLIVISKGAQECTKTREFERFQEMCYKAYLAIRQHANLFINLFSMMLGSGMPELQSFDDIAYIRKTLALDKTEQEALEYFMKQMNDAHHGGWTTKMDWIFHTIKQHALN

[12] = biological target: Inhibitor of nuclear factor kappa-B kinase subunit alpha (Homo sapiens) (UniProt O15111); experiment: Binding affinity to wild-type human full length IKK-alpha (M1 to E745 residues) expressed in mammalian expression system assessed as residual binding level at 1 uM by Kinomescan method relative to control; summary of the method: as §3
[13] = biological target: Serine/threonine-protein kinase 17A (Homo sapiens) (UniProt Q9UEE5); experiment: Binding affinity to wild-type human partial length DRAK1 (R32 to E363 residues) expressed in bacterial expression system assessed as residual binding level at 1 uM by Kinomescan method relative to control
Serine/threonine-protein kinase 17A (Homo sapiens), sequence (Q9UEE5 whole entry, the tested form may be a part): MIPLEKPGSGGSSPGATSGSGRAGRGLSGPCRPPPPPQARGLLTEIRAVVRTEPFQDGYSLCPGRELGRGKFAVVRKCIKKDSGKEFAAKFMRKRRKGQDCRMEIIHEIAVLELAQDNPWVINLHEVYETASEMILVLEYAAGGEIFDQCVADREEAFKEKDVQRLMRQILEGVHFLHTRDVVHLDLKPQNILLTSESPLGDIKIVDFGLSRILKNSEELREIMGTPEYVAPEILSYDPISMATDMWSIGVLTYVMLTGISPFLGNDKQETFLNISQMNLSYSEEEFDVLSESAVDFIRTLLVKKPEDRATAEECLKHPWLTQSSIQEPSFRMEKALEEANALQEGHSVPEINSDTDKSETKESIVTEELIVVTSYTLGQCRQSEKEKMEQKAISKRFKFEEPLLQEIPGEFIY

[14] = biological target: Serine/threonine-protein kinase Nek7 (Homo sapiens) (UniProt Q8TDX7); experiment: Binding affinity to wild-type human full length NEK7 (M1 to S302 residues) expressed in bacterial expression system assessed as residual binding level at 1 uM by Kinomescan method relative to control
Serine/threonine-protein kinase Nek7 (Homo sapiens), sequence (Q8TDX7 whole entry, looked up, the tested form may be a part): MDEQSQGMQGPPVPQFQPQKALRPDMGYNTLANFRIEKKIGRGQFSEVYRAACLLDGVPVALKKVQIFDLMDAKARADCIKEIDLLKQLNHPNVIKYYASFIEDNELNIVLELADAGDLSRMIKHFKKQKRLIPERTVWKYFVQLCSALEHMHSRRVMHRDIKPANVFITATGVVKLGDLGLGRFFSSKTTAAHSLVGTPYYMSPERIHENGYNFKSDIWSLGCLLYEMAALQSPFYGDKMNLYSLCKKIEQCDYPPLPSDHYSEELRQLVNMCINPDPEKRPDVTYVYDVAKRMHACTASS
Summary of the method: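 Single-concentration KINOMEscan (DiscoverX) binding screen at 1 μM against a panel of 468 purified kinases and mutants. The read-out is binding relative to control.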

[15] = biological target: Mitogen-activated protein kinase kinase kinase 20 (Homo sapiens) (UniProt Q9NYL2); experiment: Binding affinity to wild-type human partial length ZAK (M1 to L331 residues) expressed in bacterial expression system assessed as residual binding level at 1 uM by Kinomescan method relative to control
[16] = biological target: Serine/threonine-protein kinase PLK4 (Homo sapiens) (UniProt O00444); experiment: Binding affinity to wild-type human partial length PLK4 (M1 to S273 residues) expressed in mammalian expression system assessed as residual binding level at 1 uM by Kinomescan method relative to control
[17] = system: Tyrosine-protein kinase ABL1 (Homo sapiens), P00519 [T315I]; experiment: Binding affinity to human non-phosphorylated ABL1 T315I mutant (S229 to K512 residues) expressed in mammalian expression system assessed as residual binding level at 1 uM by Kinomescan method relative to control; summary of the method: as §1
[18] = biological target: cGMP-dependent protein kinase 2 (Homo sapiens) (UniProt Q13237); experiment: Binding affinity to wild-type human partial length PRKG2 (S422 to F762 residues) expressed in mammalian expression system assessed as residual binding level at 1 uM by Kinomescan method relative to control
[19] = biological target: Dual specificity protein kinase CLK2 (Homo sapiens) (UniProt P49760); experiment: Binding affinity to wild-type human partial length CLK2 (D144 to R498 residues) expressed in bacterial expression system assessed as residual binding level at 1 uM by Kinomescan method relative to control
Summary of the method: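 Kinome-wide competition binding screen against a panel of 468 purified kinases/mutants, with the test compound at a single concentration of 1 μM. Read-out is the relative binding activity of each kinase in the presence of compound.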

[20] = AUC (0 to infinity) in Sprague-Dawley rat at 10 mg/kg, po; format: ADME, organism-based; design: dose 10 mg/kg, route oral, time infinity; conditions: in vivo
Summary of the method: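 Male Sprague-Dawley rats (6–8 weeks) fasted overnight, dosed IV or orally; compound dissolved in 5% DMSO/40% PEG400/55% saline (dosing solution 1 mg/mL). Blood (~0.2 mL) from jugular vein into heparin; IV sampling 1 min–8 h, oral 5 min–24 h. Plasma separated by centrifugation at 2–8 °C, stored at −80 °C until analysis.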

[21] = biological target: Tyrosine-protein kinase Fes/Fps (Homo sapiens) (UniProt P07332); experiment: Binding affinity to wild-type human partial length FES (I527 to R822 residues) expressed in bacterial expression system assessed as residual binding level at 1 uM by Kinomescan method relative to control

Epidermal growth factor receptor (Homo sapiens), sequence (P00533 whole entry): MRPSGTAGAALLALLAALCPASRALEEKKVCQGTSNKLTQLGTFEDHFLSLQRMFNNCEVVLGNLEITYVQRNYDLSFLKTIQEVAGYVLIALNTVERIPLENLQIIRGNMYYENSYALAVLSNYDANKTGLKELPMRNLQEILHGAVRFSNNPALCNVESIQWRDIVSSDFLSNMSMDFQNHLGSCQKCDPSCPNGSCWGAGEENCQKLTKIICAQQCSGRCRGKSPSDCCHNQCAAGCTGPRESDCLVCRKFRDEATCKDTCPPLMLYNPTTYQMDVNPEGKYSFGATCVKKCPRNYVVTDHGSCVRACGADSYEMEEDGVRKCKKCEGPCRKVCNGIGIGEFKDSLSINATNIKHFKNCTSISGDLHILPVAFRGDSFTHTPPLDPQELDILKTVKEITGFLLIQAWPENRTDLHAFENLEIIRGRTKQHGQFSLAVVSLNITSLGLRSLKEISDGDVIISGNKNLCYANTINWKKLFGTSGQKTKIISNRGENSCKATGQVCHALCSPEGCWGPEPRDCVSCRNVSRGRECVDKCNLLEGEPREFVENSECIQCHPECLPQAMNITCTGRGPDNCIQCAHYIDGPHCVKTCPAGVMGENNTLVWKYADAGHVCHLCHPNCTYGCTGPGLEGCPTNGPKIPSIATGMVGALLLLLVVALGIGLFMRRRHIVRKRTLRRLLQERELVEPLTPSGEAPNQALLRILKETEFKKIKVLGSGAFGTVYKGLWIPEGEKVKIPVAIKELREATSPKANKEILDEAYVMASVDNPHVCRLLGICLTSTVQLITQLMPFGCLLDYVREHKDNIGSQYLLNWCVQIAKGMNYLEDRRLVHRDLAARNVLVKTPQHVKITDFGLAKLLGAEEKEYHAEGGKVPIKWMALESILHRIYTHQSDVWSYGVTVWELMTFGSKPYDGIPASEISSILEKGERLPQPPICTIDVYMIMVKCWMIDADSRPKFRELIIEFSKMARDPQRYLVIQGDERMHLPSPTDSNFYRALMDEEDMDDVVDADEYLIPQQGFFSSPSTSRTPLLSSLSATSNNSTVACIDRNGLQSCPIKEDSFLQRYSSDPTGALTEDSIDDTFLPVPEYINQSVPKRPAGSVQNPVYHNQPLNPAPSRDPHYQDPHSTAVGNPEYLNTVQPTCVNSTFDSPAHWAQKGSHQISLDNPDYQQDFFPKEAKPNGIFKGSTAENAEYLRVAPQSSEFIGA

Compound Cc1ccc(NC(=O)c2ccc(CN(CCN(C)C)C(=O)c3cccnc3)cc2)cc1Nc1nccc(-c2cccnc2)n1 has an Activity [1] of 100%, an Activity [2] of 95% and an Activity [3] of 100%. For the same compound, the Activity [4] was 94%, the Activity [5] was 100% and the Activity [6] was 90%. The Activity [7] was 100%, the Activity [8] was 100% and the Activity [9] was 73%. It also gave an Activity [10] of 100%, an Activity [11] of 87% and an Activity [12] of 95%. It also gave an Activity [13] of 77%, an Activity [14] of 96% and an Activity [15] of 100%. The Activity [16] was 88%, the Activity [17] was 100% and the Activity [18] was 100%. It also gave an Activity [19] of 73%, an AUC(0-inf) [20] of 115 ng·h/mL and an Activity [21] of 85%.
